# Measured values from different studies.
# Effect on: metabolic stability
Compound,species,sample,concentration,pH,half-life
N#Cc1cc(NC(=O)[C@H]2c3ccccc3C(=O)N(CC(F)(F)F)[C@@H]2c2cccnc2)ccc1F,rat,liver microsomes,,,> 240 min
CCc1cccc(CC)c1-n1c(C)c(C(=O)NC)cc(-c2nc(-c3ccc(Cl)cc3)cs2)c1=O,rat,liver microsomes,1 µM,pH 7.4,1.5 min
CCCCN1C(=O)C(COC)NC(=O)C12CCN(Cc1ccc(Oc3ccccc3)cc1)CC2.Cl (stereo not drawn),rat,liver microsomes,5 µM,,16 min
O=C(O)c1ccccc1-c1c2cc(Cl)c(=O)cc-2oc2cc(O)c(Cl)cc12,male Sprague-Dawley rat,liver microsomes,,,250 min
O=C(N[C@H](Cc1c[nH]c2ccccc12)C(=O)Nc1ccncc1)c1ccc(-c2cc(F)ccc2F)cc1F,rat,liver microsomes,,,17 min
CC(C)(C)C[C@@H]1N[C@@H](C(=O)N[C@H]2C[C@](C)(O)C2)[C@H](c2cccc(Cl)c2F)[C@]12C(=O)Nc1cc(Cl)ccc12,rat,liver microsomes,,,> 60 min
Cc1ccc2c(c1)nc(CCc1cccc3cccnc13)n2-c1ccccc1,rat,liver microsomes,1.5 µM,,0.87 min
O=C(OC(C(F)(F)F)C(F)(F)F)N1CCc2ccccc2C1,rat,liver microsomes,,,12 min
N#Cc1ccc(C[C@@H](NC(=O)Nc2ccc(F)cc2)C(=O)N2CCc3ccc(F)cc32)cc1,rat,liver microsomes,10 µM,pH 7.4,> 15 min
CCc1cccc(CC)c1-n1c(C)c(C(=O)N2CCNCC2)cc(-c2nc(-c3ccc(Cl)cc3)cs2)c1=O,rat,liver microsomes,1 µM,pH 7.4,> 30 min
COc1ccc(CNC(=O)c2c(C)nc3cc(C)ccn23)cc1,rat,liver microsomes,,,19 min
CCOc1c(O)cc(Br)c2c1CN1CCc3cc(OCC(F)F)c(O)cc3[C@@H]1C2,rat,liver S9,2 µM,pH 7.4,5.71 min
O=C(OC(C(F)(F)F)C(F)(F)F)N1Cc2ccc(OCCN3CCOCC3)cc2C1,rat,liver microsomes,,,17 min
O=[N+]([O-])c1ccc(CNc2nc(NCc3cccc(C(F)(F)F)c3)nc3[nH]cnc23)cc1,rat,liver microsomes,1 µM,pH 7.4,17 min
O=c1ccc2ccc(O)cc2o1,rat,liver S9,2 µM,pH 7.4,6.54 min
